pEC50: −log10 of the molar value.
Columns and labels:
FM3A [1] = experiment: Cytotoxicity against mouse mammary tumor FM3A cells representing a model of host; format: functional, cell-based
How it was run: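 Growth of mouse mammary tumor FM3A cells, used as a host model, read as EC50; some entries are given as lower-effect ECx values (% growth observed) where noted.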

Plasmodium falciparum = experiment: In vitro antimalarial activity against chloroquine-sensitive Plasmodium falciparum FCR3; format: functional, organism-based
How it was run: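 In vitro growth of chloroquine-sensitive P. falciparum FCR-3 read as EC50; some entries are given as EC70 values (% parasite growth observed) where noted.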

[2] = (§1) Selective toxicity- EC50 value of FM3A / EC50 value of Plasmodium falciparum; format: cell-based; conditions: mouse, FM3A cells; read-out: Toxicity ratio
How it was run: (§2)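 Ratio computed as EC50 in FM3A cells divided by EC50 against P. falciparum FCR-3.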

FM3A [3] = experiment: as §1; format: cell-based; conditions: mouse, fm3a; how it was run: as §2

Row | SMILES | pEC50 (FM3A [1]; Mus musculus, FM3A) | pEC50 (Plasmodium falciparum; Plasmodium falciparum) | selectivity ratio [2] | pEC50 (FM3A [1]; fm3a) | pEC50 (Plasmodium falciparum) | Toxicity ratio (FM3A [3])
1 | CCn1c(=O)/c(=C2\Sc3ccccc3N2C)s/c1=C\c1cccc[n+]1CCCCC(=O)O | < 4.74 | 6.17 | > 26 |  |  | 
2 | CC[n+]1ccccc1/C=c1\s/c(=C2/Sc3ccccc3N2C)c(=O)n1CCCCC(=O)O | < 4.77 | 5.82 | > 11 |  |  | 
3 | CCn1c(=O)/c(=C2\Sc3ccccc3N2C)s/c1=C\c1cccc(-c2ccccc2)[n+]1C | 5.72 | 7.25 | 34 |  |  | 
4 | CCn1c(=O)/c(=C2\Sc3ccccc3N2C)s/c1=C\c1cccc[n+]1C | 4.85 | 7.55 | 500 |  |  | 
5 | CN(C)c1ccc2nc3ccc(N(C)C)cc3[s+]c2c1 [METHYLENE BLUE ANHYDROUS] | 5.96 | 7.77 | 65 |  |  | 
6 | COC(=O)c1ccccc1-c1c2ccc(=N)cc-2oc2cc(N)ccc12 [RHODAMINE123] | 5.00 | 6.52 | 33 |  |  | 
7 | CCN1C(=O)CS/C1=C\c1sc2ccccc2[n+]1CC |  | 6.28 |  |  |  | 
8 | CCn1c(=O)/c(=C2\Sc3ccccc3N2C)s/c1=C\c1cc[n+](C)cc1 | < 4.62 | 7.25 | > 430 |  |  | 
9 | CCn1c(=O)/c(=C2\Sc3ccccc3N2C)s/c1=C\c1cccc[n+]1C.[Cl-] |  |  |  | 4.80 | 7.59 | 620
10 | CCn1c(=O)/c(=C2\C=CC=CN2C)s/c1=C\c1cccc[n+]1C |  | 6.46 |  |  |  | 
11 | CN1/C(=c2\s/c(=C\c3cccc[n+]3C)n(Cc3ccccc3)c2=O)Sc2ccccc21 | 6.10 | 7.51 | 26 |  |  | 
12 | C=CCn1c(=O)/c(=C2\Sc3ccccc3N2C)s/c1=C\c1cc[n+](C)cc1 | 5.17 | 7.85 | 480 |  |  | 
13 | CCn1c(=O)/c(=C2\Sc3ccccc3N2C)s/c1=C\c1cccc[n+]1C.Cc1ccc(S(=O)(=O)[O-])cc1 |  |  |  | 4.96 | 7.64 | 480
14 | CCN1C(=O)/C(=C2\Sc3ccccc3N2C)SC1=S |  | < 4.55 |  |  |  | 
15 | C=C[C@H]1C[N@@]2CC[C@H]1C[C@H]2[C@H](O)c1ccnc2ccc(OC)cc12 [QUININE] |  |  | 910 |  |  | 
16 | C=CCn1c(=O)/c(=C2\Sc3ccccc3N2C)s/c1=C\c1cccc[n+]1C [listing 1 of 2 here] |  |  |  |  | < 7.42 | 

Row | SMILES | pEC50 (FM3A [1]; Mus musculus, FM3A) | pEC50 (Plasmodium falciparum; Plasmodium falciparum) | selectivity ratio [2] | pEC50 (FM3A [1]; fm3a) | pEC50 (Plasmodium falciparum) | Toxicity ratio (FM3A [3])
17 | CCn1c(=O)/c(=C2\C=Cc3ccccc3N2C)s/c1=C\c1cccc[n+]1C |  | 6.62 |  |  |  | 
18 | CC[N+]1=C(SC)S/C(=C2/Sc3ccccc3N2C)C1=O |  | 5.43 |  |  |  | 
19 | CCn1c(=O)/c(=C2\Sc3ccccc3N2C)s/c1=C\c1ccc2ccccc2[n+]1C | 6.24 | 8.34 | 130 |  |  | 
20 | CCn1c(=O)/c(=C2\Sc3ccccc3N2C)s/c1=C\c1cc[n+](C)c2ccccc12 | 6.17 | 8.11 | 87 |  |  | 
21 | CN1/C(=c2\s/c(=C\c3cccc[n+]3C)n(C)c2=O)Sc2ccccc21 | 5.42 | 7.35 | 84 |  |  | 
22 | C=CCn1c(=O)/c(=C2\Sc3ccccc3N2C)s/c1=C\c1cccc[n+]1C [listing 2 of 2 here] | 4.92 |  | 1000 |  | 7.92 | 
23 | CCn1c(=O)/c(=C2\SCCN2C)s/c1=C\c1cccc[n+]1C | < 4.47 | 6.64 | > 150 |  |  | 
24 | CCn1c(=O)/c(=C2\Sc3ccccc3N2C)s/c1=C\c1cccc[n+]1CC | 4.82 | 7.15 | 210 |  |  | 
25 | CN1/C(=C\c2cccc[n+]2C)Sc2ccccc21 |  | 6.62 |  |  |  | 
26 | CCn1c(=O)/c(=C2\Sc3ccccc3N2C)s/c1=C\c1cccc[n+]1C.[OH-] |  |  |  | 4.89 | 7.66 | 590
27 | CN1/C(=c2\s/c(=C\c3cc[n+](C)cc3)n(Cc3ccccc3)c2=O)Sc2ccccc21 | 6.09 | 7.30 | 16 |  |  | 
28 | CCn1c(=O)/c(=C2\Sc3cc(C(F)(F)F)ccc3N2C)s/c1=C\c1cccc[n+]1CC | 5.38 | 7.18 | 64 |  |  | 
29 | CCN(CC)CCCC(C)Nc1ccnc2cc(Cl)ccc12 (stereo not given) [CHLOROQUINE] |  |  | 1800 |  |  | 
30 | CCn1c(=O)/c(=C2\Sc3ccc4ccccc4c3N2C)s/c1=C\c1cccc[n+]1CCO | 5.30 | 7.37 | 120 |  |  | 
31 | CCn1c(=O)/c(=C2\Sc3ccccc3N2C)s/c1=C\c1cccc[n+]1CCO | < 4.77 | 6.68 | > 81 |  |  | 

Source: ChEMBL document CHEMBL1135578, “Rhodacyanine dyes as antimalarials. 1. Preliminary evaluation of their activity and toxicity” (J Med Chem, 2002)
